The EternaBench riboswitch data

Test system: MS2 coat protein
Experiment: apparent Kd, MS2 coat protein; higher = weaker binding; RNA-MaP array; FMN 200 µM where present
Procedure, shortened: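 Designs on Illumina sequencing-chip clusters, transcribed by stalled E. coli RNA polymerase, were exposed to SNAP-549-labelled MS2 coat protein in doubling steps from 0.7 or 1.5 nM up to 3 µM, without and then with constant ligand. The buffer held 100 mM Tris-HCl pH 7.5, 80 mM KCl, 4 mM MgCl2, BSA, DTT, yeast tRNA and Tween-20. Apparent Kd values are medians of filtered per-cluster binding-curve fits to green signal normalised to red-channel RNA signal and control-cluster median Fmax.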

[1] = designed as: ON switch for flavin mononucleotide, no ligand
[2] = ligand present: flavin mononucleotide, designed as: ON switch for flavin mononucleotide
[3] = designed as: OFF switch for flavin mononucleotide, no ligand
[4] = ligand present: flavin mononucleotide, designed as: OFF switch for flavin mononucleotide

Row | Sequence | apparent Kd [1] [nM] | apparent Kd [2] [nM] | apparent Kd [3] [nM] | apparent Kd [4] [nM]
1 | CGAGGACAUGAGGAUCACCCAUGUAGCUACAAAAUGCAGCGACAGGAUAUCCUCUGGUUCCCAUAGGAGAAGGGUCAAACCUUG | 26.8 | 47.5 | – | –
2 | GUAGCUAUCGGAGGAUAUUCAUACCGGAAACGGACAUGAGGAUCACCCAUGUGGCGAAAGCCUUUGGAGAAGGCCGAUAGCUAC | 3.56 | 3.33 | – | –
3 | CGUUGUGAAGAGGAUAUCCAACAAAGUUGUCAAGGAGAAGGCUUCACAUGAGGAUCACCCAUGUUAUGCCUUAU | – | – | 18.2 | 80.2
4 | UUGUGCUGAGAGAAGGUUCAAACUACAUAUUGCGCACAUGAGGAUCACCCAUGUUGGUGAAUAAGAAAGGAUAUUUUACUGUAU | – | – | 244 | 184
5 | UAGUGAUUGCAAGGAUAUGCUUAUGUUUAAUUUUAUUUAUUAUCUAACAUGAGGAUCACCCAUGUGCAGAAGGUGCUUGAUUUG | 63.4 | 53.4 | – | –
6 | CCAGAUAUGUGAGGAUAUAUAGUGGAAUACACUAUAGAAGGUAUGUGAGAACAUGAGGAUCACCCAUGUCAUUGGUUAUCUGGA | 29.7 | 35.6 | – | –
7 | AGCUGGUGACAGCAAGAAUUUUAACAUGAGGAUCACCCAUGUAGAAGGCUGUACGGUUACCGUACAGAGGAUAUACAUAGAAAG | – | – | 43.2 | 62.2
8 | GAGCGGCGUACAGGAUAUCCUACAUGAGGAUCACCCAUGUCACAUUUACACGAGAACGUGUACGAGGAGAAGGGUGGGUUCGUG | 287 | 588 | – | –
9 | AUACAUGAGGAUCACCCAUGUAAUUAAUUAAUUAAUAAGAUCUAGGAUAUCAGCUCGUUUAGAGCUGAGAAGGAGAUCACAUGU | 23.4 | 13.1 | – | –
10 | CAUGGACGGUUAGGAUAUGACCUUUAAUGAAAGUCAGAAGGGAUCGCACAUGAGGAUCACCCAUGUCGCAGACUCGGGCGACUU | – | – | 14.9 | 21.1
11 | GCUAUCGAUGUAGGAUAUGCUAGGGAAACCCUGGCAGAAGGACAUGAGGAUCACCCAUGUCAAUGGAUGAAGAGAAGAGAUGGC | – | – | 27.8 | 122
12 | CCUAAGGAGGCAGGAUAUAGUGUGGUGGCCGGGCUCCCACGGCGAGCGGCACUAGAAGGGUCGUUACAUGAGGAUCACCCAUGU | 12.7 | 11.6 | – | –
13 | CAGGAUAGAGGAUAUACAUAGAUACAGAUUCAUGUAAUCCUACAUGAGGAUCACCCAUGUAGAAGGCUAUCCUG | – | – | 14.9 | 64.9
14 | GUGACGAAUGUAGGAUAUGCUGAGGAUAACUCAGCAGAAGGACAUGAGGAUCACCCAUGUAAUCCUAAUAAUAAAUAACGUCAC | – | – | 12.7 | 18.3
15 | AGAAAACAUGAGGAUCACCCAUGUCAAGCUAAUCAAGGAUAUGGGUCGGGAAAUCCCGCACCAGAAGGUGAAAUGC | 123 | 24.5 | – | –
16 | UUUGCAUGACGAGGAUAUCAUUUAUUUCUUGAUUGAGAAGGCGUUCUUUUUAAUACCUAACAUGAGGAUCACCCAUGUGACAGU | 17.9 | 13.2 | – | –
17 | GUUGUGUAAGGAUAUGCCUGGCCGUGAGGCCAGAUUGAAUGGCAGAAGGUACAUGAGGAUCACCCAUGUACGGG | – | – | 33.2 | 188
18 | CUGGUUGUCGAGGAUAUGUCCCGGCUCGCUGACGCAGAAGGCGACACAUGAGGAUCACCCAUGUCGGUUCGCGU | – | – | 20.1 | 21.8
19 | GGACGUCUCAUUAACAUGAGGAUCACCCAUGUCGAUAGACAUGAGGAUAUGGAUCCGAAUCGGAUCCAGAAGGCAUGGACGUCC | 1170 | 72.4 | – | –
20 | GGAACUCAUGUAGGAUAUGCAUGGCGAAGCUACGCAGAAGGACAUGAGGAUCACCCAUGUUCUAGCGUCUGGAGACAGAUGCAA | – | – | 174 | 126
21 | AUCCUGCGAGGAUAUACAUAAUUUUUUUCAUUUUGUUUCGAACAUGAGGAUCACCCAUGUAGAAGGUGCUACAC | – | – | 32.1 | 29

Row | Sequence | apparent Kd [1] [nM] | apparent Kd [2] [nM] | apparent Kd [3] [nM] | apparent Kd [4] [nM]
22 | UGGUACAUCGGAGGAUAUCAUGUAGAUACAUGAGGAUCACCCAUGUCGAUGGAGACAUCGGAGAUUGAGAAGGCCGAUGUACCU | 612 | 31.7 | – | –
23 | GUAGCUAUCGGAGGAUAUGGGUUGCGGAAACGCACAUGAGGAUCACCCAUGUAAAUAAAUAAUUCCUAGAAGGCCGAUAGCUAC | 21 | 15 | – | –
24 | CGGUGACGUGUAGGAUAUGGCGAUGGGUUUUGGCCAGAAGGACAUGAGGAUCACCCAUGUGGUAGAGGGCUGGCGGCUGCCCGU | – | – | 13.6 | 57.5
25 | ACAUAGCGAGGAUAUACAUGAGGAUCACCCAUGUGGUGGCGGUUACGGUAGGACUAGUGUAGAAGGUGCCAUGG | – | – | 418 | 424
26 | AUAAGCUCGUCAGGAUAUACGUCACUGCUUCGGCAGUGAGGUAAGAUCACAUGAGGAUCACCCAUGUAGAAGGGACGAGCUUAU | – | – | 5.65 | 14.4
27 | ACGGCUGUCAGAGGAUAUGGUUACAUGAGGAUCACCCAUGUCAAGGGUCUAAUUAAGUAUAACUACUAGAAGGCUGAUGGCCUA | – | – | 263 | 144
28 | AAUAUGAGCUGGAAUAAACCUUGAACAUGAGGAUCACCCAUGUAGGAUAUCAGCACGAUAAGUGCUGAGAAGGACAACCAGCUC | – | – | 13.6 | 15.3
29 | GUUUUCGCGUGAGGAUAUGCUCGCAUUUCAAGAGCAGAAGGUAUGUCUAUAGACAUGAGGAUCACCCAUGUAUUUAUCAUUGAA | 226 | 160 | – | –
30 | CAGGUAGACUGAGGAUAUACAAAAGACCUAGUCUAUCUAGGUCAACUCACAUGAGGAUCACCCAUGUAGAAGGCAGUCUGCCUG | – | – | 19.3 | 70.9
31 | UUUGUUGUUGUGAGGAUAUCGUUGAUUUUUUGAAACGAGAAGGCACAUGAGGAUCACCCAUGUUUGUUGUUGGU | – | – | 66.2 | 248
32 | CUUUUGUGAGGAUAUUAGUAGUAAAAAAAUAAAAUUACUACUGAGAAGGCACAUGAGGAUCACCCAUGUUCUUC | – | – | 19 | 98.1
33 | CCAUAAAGGUAGGAUAUCGAUUUUAAUUAAUAUCGAGAAGGGUCAACAUGAGGAUCACCCAUGUCAGCAUGUAA | – | – | 60.9 | 58.7
34 | AAAAAACAUGAGGAUCACCCAUGUCAAAAGACGUGAGGAUAUGUACAGACUUCGGUCUGUACAGAAGGCAUGUCAA | 30.1 | 16.5 | – | –
35 | AGCUGUGGCCGAGGAUAUCUAUCUCAUAAAACCGAAAUAUAAUCGGACAUGAGGAUCACCCAUGUAGAGAAGGCGGUCUCAGCA | – | – | 27.6 | 129
36 | CACGGCAUCGGAGGAUAUACAUGAGGAUCACCCAUGUGGGUUGUACGCCGUGUAGAAGGCCGAGACCACCUUCUAGCUGGGAAG | – | – | 11.7 | 33.1
37 | CCAUAAAAGAUCCAAAUUUACAACAUGAGGAUCACCCAUGUGCAGGAUAUCGUGAAAGUAAAAUACGAGAAGGGCAAGAACUGC | – | – | 300 | 362
38 | CCGGGCUAGGAGAAGGGCUAGAGUGUGAUAUAUUUGCCCGCGAGCACAUGAGGAUCACCCAUGUAGCAGGAUAUCCAAGCCGGU | – | – | 7.25 | 21.2
39 | GACUGAUUGUAGAAGGUACUUGACUAUAUAUUUUAUUCAUAUAGACAUGAGGAUCACCCAUGUAGUAAGGAUAUACUUUUAACA | 9.31 | 6 | – | –
40 | AAUUCACAUGAGGAUCACCCAUGUGAGGAUAUGGUUUCGCUGGCCGUAGCCAGUGGAACCAGAAGGCGCGUGAU | – | – | 56.5 | 65.2
41 | AUAAUUUUAUAAUUCUAUAUAUUCAGAAGGCAUAACAUGAGGAUCACCCAUGUAAAUUAAUGUUAUGAGGAUAUGAUUCGGUUA | – | – | 13.9 | 67.3
